# Source: PubChem BioAssay (Johns Hopkins Ion Channel Center)
# Shown are actives, neighbours in structure and some others; about 2.3% of the full set was active somewhere.
# TRPC4 act: TRPC4 (mouse) channel activation. HEK293 TRPC4beta/mu-opioid, Fluo4 calcium fluorescence; active compounds read high. B-score at 10 µM. 310,000 tested, 0.49% active. AID 2237;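 active means B-score above 5 SD of library B-scores, and initial fluorescence ratio not above library mean plus 5 SD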;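 further: positive B-score marks a calcium rise read as TRPC4 activation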
#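 Assay system: HEK293 stable line with TRPC4beta plus mu-opioid receptor; schedule: 45 min room-temperature Fluo4 loading, 110 s read; technique: kinetic Fluo4 calcium fluorescence; evaluation: integrated baseline-normalised fluorescence ratio, converted to per-well B score; controls: buffer (low) and maximal DAMGO (high)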
# TRPC4 inh: blocks the mouse TRPC4 cation channel; Q9QUQ5; HEK293 TRPC4beta/mu-opioid, DAMGO-evoked Fluo4 calcium flux; active compounds read low; B-score at 10 µM; 300,000 tested, 0.39% active; AID 2247;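 active means B-score over 3 SD under the library average, no early fluorescence shift, positive overall ratio signal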
#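 Assay system: HEK293 cells with stable TRPC4beta plus mu-opioid receptor expression; Probe or stimulus: DAMGO in two steps, submaximal then maximal; Dosing: single-point compound dosing; Measured by: Fluo4 calcium-dye fluorescence, kinetic read; Read-out basis: B score from integrated Fluo4 fluorescence ratio.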
# TRPC6 inhibitor: blocks the mouse TRPC6 cation channel; AID 2553; B-score at 10 µM; 310,000 tested, 1.1% active; Q61143; HEK293-TRPC6, membrane potential dye, ACh-evoked depolarization; active compounds read low;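 active means B-score under library mean minus 3 SD, initial fluorescence not abnormally high, positive integrated signal ratio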;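 further: B-score derived from integrated fluorescence ratio over the kinetic read; more negative B-score means stronger inhibition of depolarization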
# Target sequence (Q61143 whole entry, looked up): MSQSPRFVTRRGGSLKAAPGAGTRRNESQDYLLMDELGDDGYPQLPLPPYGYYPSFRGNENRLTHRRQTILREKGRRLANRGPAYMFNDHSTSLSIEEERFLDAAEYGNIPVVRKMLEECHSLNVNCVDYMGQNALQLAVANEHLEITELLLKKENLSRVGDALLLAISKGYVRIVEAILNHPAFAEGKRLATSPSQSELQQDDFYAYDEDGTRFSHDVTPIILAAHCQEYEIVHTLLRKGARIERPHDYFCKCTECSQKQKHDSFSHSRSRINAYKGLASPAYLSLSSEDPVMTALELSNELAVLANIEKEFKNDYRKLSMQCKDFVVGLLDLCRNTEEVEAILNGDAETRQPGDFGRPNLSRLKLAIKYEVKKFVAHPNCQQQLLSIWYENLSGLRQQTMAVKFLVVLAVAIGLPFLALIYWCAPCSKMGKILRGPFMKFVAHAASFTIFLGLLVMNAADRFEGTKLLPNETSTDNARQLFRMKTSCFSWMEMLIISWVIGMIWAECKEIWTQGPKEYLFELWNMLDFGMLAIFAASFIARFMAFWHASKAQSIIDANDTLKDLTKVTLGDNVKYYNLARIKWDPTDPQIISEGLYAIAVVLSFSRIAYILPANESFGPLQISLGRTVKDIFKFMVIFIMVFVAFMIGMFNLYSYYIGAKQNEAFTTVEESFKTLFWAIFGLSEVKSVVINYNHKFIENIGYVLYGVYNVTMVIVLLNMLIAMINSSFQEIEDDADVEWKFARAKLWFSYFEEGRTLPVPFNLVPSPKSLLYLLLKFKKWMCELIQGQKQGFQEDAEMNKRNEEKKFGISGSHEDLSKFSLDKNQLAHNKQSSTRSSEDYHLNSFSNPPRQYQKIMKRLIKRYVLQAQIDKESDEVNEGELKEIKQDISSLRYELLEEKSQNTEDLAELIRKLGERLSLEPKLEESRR
# TRPC4 PAM: allosteric potentiators of mouse TRPC4 channel; 310,000 tested, 0.42% active; Q9QUQ5; HEK293 TRPC4beta/mu-opioid, DAMGO EC20, Fluo-4 Ca2+ flux; active compounds read high; B-score at 10 µM; AID 2227;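 active means B-score of calcium response area above 5 SD of library B-scores, with initial fluorescence ratio within 5 SD of library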
# TRPC6 act: activates the mouse TRPC6 cation channel | 310,000 tested, 0.13% active | Q61143 | B-score at 10 µM | HEK293-TRPC6 membrane potential dye fluorescence; active compounds read high | AID 2550;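 active means B-score of the integrated fluorescence ratio above library mean plus 3 SD, and starting fluorescence ratio within library mean plus 5 SD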;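 further: higher score means more depolarization so channel activation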
# TRPC4 spec 2: mouse TRPC4 off-target activity of TRPC6 inhibitors, second screen. shares compounds with TRPC6 inhibitor. HEK293 TRPC4/MOR, membrane potential dye fluorescence; channel activated by saturating DAMGO dose. inhibition, % at 10 µM. 920 tested, 42% active. AID 2776;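 active means compounds whose fluorescence signal differed from control wells by over 3 SD, either direction, in both duplicate plates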
# TRPC4 spec: mouse TRPC4 off-target activity of TRPC6 inhibitors. shares compounds with TRPC6 inhibitor. HEK293 TRPC4/mu-opioid, membrane potential fluorescence. activity change, negative = inhibition, % at 10 µM. 920 tested, 61% active. AID 2777;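 active means rise or fall in signal beyond 3 SD of buffer-only wells in both replicate plates, either sign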;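 further: integrated kinetic ratio of fluorescence range over baseline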
# HEK293 MPD ctr 2-1: parental HEK293 nonspecific activity of TRPC6 inhibitors, second screen; shares compounds with TRPC6 inhibitor; parental HEK293 membrane potential dye fluorescence; maximal acetylcholine challenge after compound addition; signal change vs control, % at 10 µM; 920 tested, 31% active;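 active means membrane potential signal moving either way by over 3 SD of the maximum-effect control, in both duplicate plates, meaning non-specific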
# HEK293 MPD ctr-1: checks TRPC6 inhibitor effects in parental HEK293 cells; shares compounds with TRPC6 inhibitor; parental HEK293 membrane potential dye fluorescence; membrane potential signal change, % at 10 µM; 920 tested, 60% active; AID 2780;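 active means membrane potential signal shifting up or down by more than 3 SD of buffer-only wells, on both duplicate plates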
# HEK293 MPD ctr-2: counter-screen for TRPC6 modulators: effect in parental HEK293 cells. membrane potential signal change, % at 10 µM. 2,400 tested, 51% active. AID 488924. membrane potential dye fluorescence. shares compounds with TRPC6 inhibitor;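 active means membrane potential signal moves up or down beyond 5 SD from buffer-only wells, on both duplicate plates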
# HEK293 MPD ctr 2-2: second check of TRPC6 modulator effects in parental HEK293 cells; shares compounds with TRPC6 inhibitor; membrane potential dye fluorescence; after compound, maximal acetylcholine stimulation; inhibition, % at 10 µM; 2,400 tested, 14% active;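 active means membrane potential signal drops by more than 5 SD from the mean control signal, in both duplicate plates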
# TRPC4 ctr mod: selectivity of TRPC6 modulators against mouse TRPC4. shares compounds with TRPC6 inhibitor. HEK293 TRPC4/mu-opioid, membrane potential fluorescence. percent change from control (negative = decrease, positive = increase), % at 10 µM. 2,400 tested, 69% active. AID 488927;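 active means membrane potential signal moved up or down beyond 5 SD of buffer control wells, in both duplicate plates, actives on both sides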
# TRPC4 ctr inh 2: second selectivity test of TRPC6 modulators against mouse TRPC4; 2,400 tested, 55% active; HEK293 TRPC4/mu-opioid, membrane potential dye fluorescence; stimulated with maximal-effect DAMGO; shares compounds with TRPC6 inhibitor; inhibition, % at 10 µM;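 active means drop in membrane potential signal beyond 5 SD of the control wells in both duplicate plates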;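 further: TRPC4 counter screen for TRPC6 hits run under conditions tuned for TRPC6 not TRPC4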
# TRPC6 block conf: confirmation of mouse TRPC6 inhibitors. 3,300 tested, 43% active. inhibition, % at 10 µM. shares compounds with TRPC6 inhibitor. AID 488960. HEK293-TRPC6, membrane potential dye, ACh-evoked depolarization;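 active means fluorescence ratio falls more than 5 SD below the full-stimulation control mean, in both duplicate runs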;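 further: integrated fluorescence ratio of peak minus minimum over baseline after agonist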
# TRPC6 act conf: confirmation of mouse TRPC6 activators. activation, % at 10 µM. HEK293-TRPC6 membrane potential dye fluorescence, FDSS. 2,800 tested, 11% active. shares compounds with TRPC6 inhibitor;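 active means ratio signal rise beyond 5 SD above unstimulated control wells' mean, seen in both duplicate runs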
# Hits are given with their value; . = inactive; / = no result given; + = active, no number.
SMILES,TRPC4 act,TRPC4 inh,TRPC6 inhibitor,TRPC4 PAM,TRPC6 act,HEK293 MPD ctr-2,HEK293 MPD ctr 2-2,TRPC4 ctr mod,TRPC4 ctr inh 2,TRPC6 block conf,TRPC6 act conf,others
CC(C)Cn1c(=O)c(C(=O)NCc2ccc3c(c2)OCO3)c(O)c2ccccc21,.,.,.,.,.,/,/,/,/,/,/,
N#C/C(=N\Nc1cccc([N+](=O)[O-])c1)C(=O)c1ccc(Br)cc1,.,-6,-7.3,.,.,/,/,/,/,79%,.,TRPC4 spec 2=53%;TRPC4 spec=.;HEK293 MPD ctr 2-1=.;HEK293 MPD ctr-1=-156%
COc1ccc(/C=C2\SC(=S)N(CCC(=O)NC3CCCC3)C2=O)cc1OC,.,.,.,.,.,/,/,/,/,/,/,
Nc1c2c(nc3ccn(-c4ccccc4)c(=O)c13)CCCCC2,.,.,-5.4,.,.,-151%,.,-28%,38%,.,.,
O=C(NCCc1ccc(Cl)cc1)C1CCC(CNc2c(N3CCCCC3)c(=O)c2=O)CC1 (stereo not given),.,.,.,.,.,/,/,/,/,/,/,
COC(=O)CN1C(=O)N/C(=C/c2ccccc2OC)C1=O,.,.,.,.,.,/,/,/,/,/,/,
Cc1cc(=O)[nH]c(N2CCN(C(=O)c3ccco3)CC2)n1,.,.,.,.,.,/,/,/,/,/,/,
Cc1ccc(Nc2nc(N)c3ccccc3n2)cc1Cl,.,.,-6.5,.,.,-128%,83%,-35%,79%,75%,.,
CN1C(=O)CS/C1=N\NC(=O)COc1cccc2cccnc12,.,.,-5.9,.,.,-230%,.,-42%,.,.,.,
O=C(Oc1ccccc1Cl)c1ccc2c(=O)n3c(nc2c1)CCC3,.,.,-5.4,.,.,.,.,.,.,.,.,
COC(=O)c1c(NC(C)=O)csc1C,.,.,.,.,.,/,/,/,/,/,/,
N#Cc1ccc(OCC(O)CN2CCN(CC(O)COc3ccc(C#N)cc3)CC2)cc1 (stereo not given),.,.,.,.,.,/,/,/,/,/,/,
O=C(CN1C2=NCCN2c2ccccc21)c1ccc(Br)cc1,.,.,-5.3,.,.,.,.,.,72%,38%,.,
CN1CCN(c2ccccc2NC(=O)COc2ccc(Br)cc2)CC1,.,.,-5.1,.,.,.,.,18%,.,.,.,
CCOc1cc2c(C#N)c(N3CCNCC3)nc(N)c2c(N)n1,.,.,-5.9,12,.,-194%,.,-25%,.,38%,.,
CCOC(=O)N1CCN(S(=O)(=O)c2ccc(OCC)c(C)c2)CC1,.,.,-9.9,.,12,.,.,18%,.,74%,128%,
O=C(Nc1cccc2ncccc12)c1cccc(F)c1,.,.,.,.,.,/,/,/,/,/,/,
Cc1ccc(S(=O)(=O)N2CCN(C(=O)CCc3nc4ccccc4c(=O)[nH]3)CC2)c(C)c1,.,.,.,.,.,/,/,/,/,/,/,
Cc1ccc2nc3c(cc(C(=O)NCCc4ccccc4)c(=N)n3CCN3CCOCC3)c(=O)n2c1,.,.,.,.,.,/,/,/,/,/,/,
COc1ccc2nc(NC(=O)C3CC(=O)N(c4ccccc4)C3)sc2c1 (stereo not given),.,.,.,.,.,/,/,/,/,/,/,
Nc1nc(Nc2ccccc2)nc2c1ncn2[C@@H]1O[C@H](CO)[C@@H](O)[C@H]1O,.,.,.,.,.,/,/,/,/,/,/,
CCN(CC)CCCNc1cc(C(F)(F)F)c(C#N)c2nc3ccccc3n12,.,.,-6.5,.,.,.,66%,-66%,71%,70%,.,
CC1CCCCN1S(=O)(=O)c1ccc2c(c1)C(C)(C)C(=O)N2C (stereo not given),.,.,.,.,.,/,/,/,/,/,/,
CCN(CC)CCNC(=O)c1ccc(NC(=O)c2ccc(S(=O)(=O)N3CCCCCC3)cc2)cc1,.,.,.,.,.,/,/,/,/,/,/,
COc1ccccc1OCC(=O)Nc1sc2c(c1C(=O)NCC1CCCO1)CCC2 (stereo not given),.,.,.,.,.,/,/,/,/,/,/,
SMILES,TRPC4 act,TRPC4 inh,TRPC6 inhibitor,TRPC4 PAM,TRPC6 act,HEK293 MPD ctr-2,HEK293 MPD ctr 2-2,TRPC4 ctr mod,TRPC4 ctr inh 2,TRPC6 block conf,TRPC6 act conf,others
CCOC(=O)c1c(C)n(-c2ccccc2)c2ccc(O)c(CN(C)C)c12,.,.,-6.5,.,.,-90%,.,-18%,65%,69%,.,
COc1ccc(OCC(=O)NC2CCCN(Cc3ccc(Cl)cc3)C2)cc1 (stereo not given),.,.,-6.2,15,.,116%,.,24%,.,50%,/,
CCOC(=O)/C(=N\Nc1ccccc1Cl)N(C)C1CCCCC1,.,.,.,.,.,/,/,/,/,/,/,
CC(C)(C)c1ccc(Cn2c(=O)cnc3ccccc32)cc1,.,.,.,.,.,/,/,/,/,/,/,
COc1cccc(C(=O)/C(C#N)=N/Nc2cccc(-c3ccnc(C)n3)c2)c1,.,.,.,.,.,/,/,/,/,/,/,
O=C(c1ccc(Cl)c(S(=O)(=O)N2CCOCC2)c1)N(c1ccccn1)C1CCCCC1,.,.,-5.96,.,.,170.5%,.,30.5%,.,.,/,
COc1ccc2c(c1)c(C)cc[n+]2Cc1ccccc1,.,.,-5.2,.,.,-260%,.,-48%,52%,48%,.,
CCOC(=O)c1[nH]ncc1CN1CCC(Cc2ccccc2)(C(=O)OCC)CC1,.,.,.,.,.,/,/,/,/,/,/,
CCc1nc2ccc(F)cc2c(C(=O)NC2CCCCC2C)c1C (stereo not given),.,.,.,.,14,428%,.,86%,44%,/,171%,
CC(C)CN(C(=O)C1CCCO1)C1CCS(=O)(=O)C1 (stereo not given),.,.,.,.,.,/,/,/,/,/,/,
